Source: the EternaBench riboswitch data

Test system: MS2 coat protein
Assay: apparent Kd, MS2 coat protein; higher = weaker binding; RNA-MaP array; FMN 200 µM where present
Procedure, shortened: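 Designs were transcribed by stalled E. coli RNA polymerase on Illumina sequencing-chip clusters. They were titrated with SNAP-549-labelled MS2 coat protein from 0.7 or 1.5 nM, doubling to 3 µM, in 100 mM Tris-HCl pH 7.5, 80 mM KCl, 4 mM MgCl2, BSA, DTT, yeast tRNA and Tween-20, without and then with constant ligand. The apparent Kd is the median of filtered per-cluster fits after normalisation of green signal to red-channel RNA signal and control-cluster median Fmax.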

[1] = designed as: OFF switch for flavin mononucleotide, no ligand
[2] = ligand present: flavin mononucleotide, designed as: OFF switch for flavin mononucleotide
[3] = designed as: ON switch for flavin mononucleotide, no ligand
[4] = ligand present: flavin mononucleotide, designed as: ON switch for flavin mononucleotide

Row | Sequence | apparent Kd [1] [nM] | apparent Kd [2] [nM] | apparent Kd [3] [nM] | apparent Kd [4] [nM]
1 | UCAUGAAGGGCAGGAUAUGGACAUGAGGAUCACCCAUGUACAUGGGAUAAUAUACUAAAUUAAUACUAGAAGGGUUACAUAAAU | 37.2 | 24.6 |  | 
2 | UCAUUAGCGGGCGGAUCGGUUGGACAUGAGGAUCACCCAUGUAGAAGGACCGGUGGAUUCCGGCGGUAGGAUAUACAUUUGGUG | 12.7 | 19.8 |  | 
3 | UCAUUGAUUGUGAGGAUAUCGAUGUGAUGGUUUGUCGAGAAGGCACAUGAGGAUCACCCAUGUUUGUUUGGGCU | 494 | 253 |  | 
4 | UCAUUUAUUACAGGAUAUAUUAGUAUACAGUUGUUUGGUUAUUACAUAUUAAUAGAAGGGUAGAACAUGAGGAUCACCCAUGUA |  |  | 234 | 119
5 | UCAUUUCUGUAAGGAUAUAUAAACAUGACGAUACAUGAGGAUCACCCAUGUGUAGAAGGUACAAAUACAUAUAAUGCAAUGUUC | 14.8 | 12.9 |  | 
6 | UCAUUUUACACAGGAUAUACUCAUAUACAGUUGUUUGGCUCUUACAUGUUAGUAGAAGGGUGCAACAUGAGGAUCACCCAUGUA |  |  | 621 | 250
7 | UCCAGAUCGCGAGGUAGGAGUAGCAGAAGGCGACCGGUGCCAGAUGACAUGAGGAUCACCCAUGUCGAGGAUAUGCUACAGAAU | 6.49 | 13.2 |  | 
8 | UCCAUGUUAGGAUAUUACAUGCAGGCUGUAACACGCCGGUGUAAGAAGGAACAUGAGGAUCACCCAUGUGUCGU | 68 | 137 |  | 
9 | UCCGCAAGUGAAGGAUAUACGGCUGAAGAGCCAGUAGAAGGUCACAUGAGGAUCACCCAUGUCUACCGCUACGAGAUAUUACAA | 19.1 | 59.5 |  | 
10 | UCCUCACAUGAGGAUCACCCAUGUUAGGAUAUCUCGGUGCCCUGCAGGCAGUGGCACCAGAGAAGGAACGUGCA | 21.2 | 22.1 |  | 
11 | UCCUUCUGUUGAGGAUAUGUAAGACAGCGGCUGCUAUUACGGCACGCUGAUACAGAAGGCAACAUGAGGAUCACCCAUGUUCAA | 24.1 | 189 |  | 
12 | UCCUUGUCCUGAGGAUAUCCGUGGUUACCGAAAGGAGAAGGCAGGACAUGAGGAUCACCCAUGUACCCAGAAAACGUGCAGAGA | 59.3 | 467 |  | 
13 | UCCUUGUCCUGAGGAUAUCCGUGGUUACCUAAAGGAGAAGGCAGGACAUGAGGAUCACCCAUGUACCCAGAAAACGUGCAGAGU | 234 | 126 |  | 
14 | UCGAACUUUCGUGUAAUUCGCACAUGAGGAUCACCCAUGUACGAGGAUAUGUACCUAAACGGCUAACAGAAGGCGUACUGGGCA | 170 | 106 |  | 
15 | UCGAGGUCAGGAUAUACAUGAGGAUCACCCAUGUGGAAGUAAGGUAGGAGAAGAGUAGGUAGAAGGGACGAGAG | 42.6 | 35.7 |  | 
16 | UCGAGUCAUGAGAAGGGUUGAUGUUACAUGAGGAUCACCCAUGUCAUGGGCAGGAUAUCAUUGACACGACUGUACCUCUCUUAC |  |  | 254 | 112
17 | UCGAUAAGGAGAGGAUAUGGACAUGAGGAUCACCCAUGUACAUGGGAAUAUAUACUGAAUUUUUACUAGAAGGCUUACAUAAAU | 14.7 | 12.4 |  | 
18 | UCGCGGGUGCAGAAGGGAUAGGCCUAUUGUCGUGGUGUCCAAACUUAACAUGAGGAUCACCCAUGUCAGGAUAUGCCCACGCGA | 73.9 | 117 |  | 
19 | UCGCUGCGAGGAUAUACAUGAGGAUCACCCAUGUACGGGUCCGGGUUUGAGUUGAUGAGUAGAAGGCGCAGUGA | 94.7 | 86.1 |  | 
20 | UCGCUGCGAGGAUAUACGUUCGCGCGCUUUCGUUUGCGCGUACAUGAGGAUCACCCAUGUAGAAGGCGCGCUGC | 16.4 | 15.5 |  | 
21 | UCGCUUGAAGGAUAUACGAUUCGUUGUGUUCGUGUCACCUGACAUGAGGAUCACCCAUGUAGAAGGUCACGCAG | 18.6 | 24.6 |  | 
22 | UCGGCGCGAGGAUAUACGUUUGCGCGUUUUCGUUUUUGCGUACAUGAGGAUCACCCAUGUAGAAGGCGCGCCGC | 12.8 | 18 |  | 
23 | UCGGCGCGAGGAUAUACGUUUGCUUUUUAGGGUCGUGGCGUACAUGAGGAUCACCCAUGUAGAAGGCGCGCCGC | 16.9 | 52.7 |  | 
